Source: the RNAGym collection of RNA variant scans (doi:10.1126/science.aae0568)
Fewer inactive variants are shown than the library holds.

B1: tRNA (parent)
chain: GUUCCGUUGGCGUAAUGGUAACGCGUCUCCCUCCUAAGGAGAAGACUGCGGGUUCGAGUCCCGUACGGAACG

Variants of: B1
Experiment: yeast fitness relative to wild type (ratio to wild type); higher = fitter; tRNA-Arg(CCU), competitive growth, 37 C, YPD
Outline: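 A pool of Saccharomyces cerevisiae strains, each with a tRNA-Arg(CCU) gene variant at the native genomic locus, was competed in YPD at 37°C for 24 hours across six parallel replicates. The variants had been chemically synthesised at a 3% per-site mutation rate over 69 sites, and gene amplicons before and after competition were read by 100-nucleotide paired-end sequencing. Darwinian fitness relative to wild type rested on changes in genotype frequencies. Genotypes required ≥ 100 starting reads, and estimates < 0.5 were set to 0.5.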

Q: Which yeast fitness does the source give for GUUCCGUUGGCGUAAUGGUAACGCGUCUCCCUCCUAAGGAGUAGACUGCGGGUUCGUCUCCCGUACGGAACG [A42U A57U G58C] here?
A: The yeast fitness was 0.542.

Q: Which yeast fitness does the source give for GUUCCGUUGGCGUAAUGGUAACGCGUCUCCCUCCUAAGGAGUAGACUGCGGGUUCGCGUCUCGUACCGAACG [A42U A57C C61U G67C] here?
A: Its yeast fitness is no more than 0.5.

Q: For GUUCCGUUGGCGUAAUGGUAACGCGUCUCCCUCCUAAGGAGUAGACUGCGGGUUAGAGUCCCGUACGGAACG [A42U C55A], which yeast fitness is on record?
A: Its yeast fitness is 0.584.

Q: With GUUCCGUUGGCGUAAUGGUAACGCGUCUCCCUCCUAAGGAGUAGAUUGCGGGUUCGAGUCCUGUACGGAACG [A42U C46U C62U] as the variant, how does the yeast fitness read?
A: Its yeast fitness is 0.89.

Q: With GUUCCGUUGGCGUAAUGGUAACGCGUCUCCCUCCUAAGGAGUAGACUGCGGGUUCGAGUCACGUACGGAACG [A42U C61A] as the variant, how does the yeast fitness read?
A: The yeast fitness was 0.683.

Q: Which yeast fitness does the source give for GUUCCGUUGGCGUAAUGGUAACGCGUCUCCCUCCUAAGGAGUAGACUGCGGGUUCGAGUCGCGUACGGAACG [A42U C61G] here?
A: Its yeast fitness is 0.686.

Q: Which yeast fitness does the source give for GUUCCGUUGGCGUAAUGGUAACGCGUCUCCCUCCUAAGGAGUAGUCUGGGGGUUCGAGUCCCGUACGGAACG [A42U A45U C49G] here?
A: The yeast fitness was 0.526.

Q: With GUUCCGUUGGCGUAAUGGUAACGCGUCUCCCUCCUAAGGAGUAGUUUGCGGGUUCGAGUCCCGUAAGGAACG [A42U A45U C46U C66A] as the variant, how does the yeast fitness read?
A: The yeast fitness was no more than 0.5.

Q: With GUUCCGUUGGCGUAAUGGUAACGCGUCUCCCUCCUAAGGAGUAGACUGCGGGUUCGAGUCCAGUACGGAACG [A42U C62A] as the variant, how does the yeast fitness read?
A: The yeast fitness was 0.636.

Q: Which yeast fitness does the source give for GUUCCGUUGGCGUAAUGGUAACGCGUCUCCCUCCUAAGGAGUAGUCUGCGGGUUCGAGUCCCGUACGGCACG [A42U A45U A69C] here?
A: The yeast fitness was 0.656.

Q: With GUUCCGUUGGCGUAAUGGUAACGCGUCUCCCUCCUAAGGAGUAGACUGCGGGUUCGCGUCUCGUUCGGAACG [A42U A57C C61U A65U] as the variant, how does the yeast fitness read?
A: Its yeast fitness is 0.58.

Q: Which yeast fitness does the source give for GUUCCGUUGGCGUAAUGGUAACGCGUCUCCCUCCUAAGGAGUAAACUGCGAGUUCGAGUCCCGUACGGAACG [A42U G44A G51A] here?
A: The yeast fitness was 0.669.

Q: With GUUCCGUUGGCGUAAUGGUAACGCGUCUCCCUCCUAAGGAGUAGACUGCGGGUUCGAGUCCCGUCCUGAACG [A42U A65C G67U] as the variant, how does the yeast fitness read?
A: The yeast fitness was no more than 0.5.

Q: With GUUCCGUUGGCGUAAUGGUAACGCGUCUCCCUCCUAAGGAGUAGACUGCGGGUUCGAGUCCCGUUCGGAACG [A42U A65U] as the variant, how does the yeast fitness read?
A: The yeast fitness was 0.741.

Q: For GUUCCGUUGGCGUAAUGGUAACGCGUCUCCCUCCUAAGGAGUAGACUGCGGGUUCGAGUCCCGUGCGGAACG [A42U A65G], which yeast fitness is on record?
A: Its yeast fitness is 1.01.

Q: Which yeast fitness does the source give for GUUCCGUUGGCGUAAUGGUAACGCGUCUCCCUCCUAAGGAGUAGACUGCGGGUUCGAGUCCUGUACGGACCG [A42U C62U A70C] here?
A: Its yeast fitness is 0.594.

Q: Which yeast fitness does the source give for GUUCCGUUGGCGUAAUGGUAACGCGUCUCCCUCCUAAGGAGUACACUGCGGGUUCGAGUCCCGUACGGAACG [A42U G44C] here?
A: Its yeast fitness is 0.842.

Q: With GUUCCGUUGGCGUAAUGGUAACGCGUCUCCCUCCUAAGGAGUAGACUGCGGGUUCGUGUCCUGUACGGAACG [A42U A57U C62U] as the variant, how does the yeast fitness read?
A: The yeast fitness was 0.529.

Q: For GUUCCGUUGGCGUAAUGGUAACGCGUCUCCCUCCUAAGGAGUAGACUGCGGGUUCGCGUCCCGUACGGCACG [A42U A57C A69C], which yeast fitness is on record?
A: Its yeast fitness is no more than 0.5.

Q: For GUUCCGUUGGCGUAAUGGUAACGCGUCUCCCUCCUAAGGAGUAGACUGCGGGUUCGAGUCCCGUGCGGCACG [A42U A65G A69C], which yeast fitness is on record?
A: The yeast fitness was 0.595.

Q: For GUUCCGUUGGCGUAAUGGUAACGCGUCUCCCUCCUAAGGAGUAGACUGCGGGUUCGAGUCCCGUACGGUACG [A42U A69U], which yeast fitness is on record?
A: Its yeast fitness is 1.02.

Q: With GUUCCGUUGGCGUAAUGGUAACGCGUCUCCCUCCUAAGGAGUAGACUGCGGGUUAGAGUCCCGUCCGGAACG [A42U C55A A65C] as the variant, how does the yeast fitness read?
A: The yeast fitness was 0.538.

Q: With GUUCCGUUGGCGUAAUGGUAACGCGUCUCCCUCCUAAGGAGUAGACUGCGGGUUCGAGUCCGCUUCGGAACG [A42U C62G G63C A65U] as the variant, how does the yeast fitness read?
A: The yeast fitness was no more than 0.5.

Q: For GUUCCGUUGGCGUAAUGGUAACGCGUCUCCCUCCUAAGGAGUAGACUGCGGGUUCGAGUCCAGUUCGGAACG [A42U C62A A65U], which yeast fitness is on record?
A: The yeast fitness was 0.604.

Q: For GUUCCGUUGGCGUAAUGGUAACGCGUCUCCCUCCUAAGGAGUAGACUGAGGGUUCCAGUCCCGUGCGGAACG [A42U C49A G56C A65G], which yeast fitness is on record?
A: Its yeast fitness is no more than 0.5.

Q: With GUUCCGUUGGCGUAAUGGUAACGCGUCUCCCUCCUAAGGAGUACUCUGGGGGUUCGAGUCCCGUACGGAACG [A42U G44C A45U C49G] as the variant, how does the yeast fitness read?
A: The yeast fitness was no more than 0.5.

Q: Which yeast fitness does the source give for GUUCCGUUGGCGUAAUGGUAACGCGUCUCCCUCCUAAGGAGUAGACUGCGGGUUCGAGUCCUGUCCGGAACG [A42U C62U A65C] here?
A: Its yeast fitness is 0.526.

Q: With GUUCCGUUGGCGUAAUGGUAACGCGUCUCCCUCCUAAGGAGUAGACUGCGGGUUCGAGUCCCGUAAGGAACG [A42U C66A] as the variant, how does the yeast fitness read?
A: Its yeast fitness is 0.702.

Q: For GUUCCGUUGGCGUAAUGGUAACGCGUCUCCCUCCUAAGGAGUAGACUGCGGGUUCGGGUCCAGGAGGGAACG [A42U A57G C62A U64G C66G], which yeast fitness is on record?
A: The yeast fitness was no more than 0.5.

Q: With GUUCCGUUGGCGUAAUGGUAACGCGUCUCCCUCCUAAGGAGUAGCCUGCGGGUUUGAGUCCCGUACGGCACG [A42U A45C C55U A69C] as the variant, how does the yeast fitness read?
A: Its yeast fitness is no more than 0.5.

Q: For GUUCCGUUGGCGUAAUGGUAACGCGUCUCCCUCCUAAGGAGUAGACUGCGGGUUCGAGUGCCGUACGGAACG [A42U C60G], which yeast fitness is on record?
A: The yeast fitness was 0.579.

Q: For GUUCCGUUGGCGUAAUGGUAACGCGUCUCCCUCCUAAGGAGUAGACUGCGGGUUCGAGUUCCGUACGGAACG [A42U C60U], which yeast fitness is on record?
A: Its yeast fitness is 0.769.

Q: For GUUCCGUUGGCGUAAUGGUAACGCGUCUCCCUCCUAAGGAGUAGACUGCGGGUUCGAGUCCCGUACGGAGCG [A42U A70G], which yeast fitness is on record?
A: The yeast fitness was 1.

Q: With GUUCCGUUGGCGUAAUGGUAACGCGUCUCCCUCCUAAGGAGUAGACUGCGGGUUCGAGUCCCGUACGGAUCG [A42U A70U] as the variant, how does the yeast fitness read?
A: Its yeast fitness is 0.919.

Q: Which yeast fitness does the source give for GUUCCGUUGGCGUAAUGGUAACGCGUCUCCCUCCUAAGGAGUAGACUGCGGGUUCGAGUCCCGUACGGACCG [A42U A70C] here?
A: The yeast fitness was 1.01.

Q: For GUUCCGUUGGCGUAAUGGUAACGCGUCUCCCUCCUAAGGAGUAGAGUGCGGGUUCGAGUCCCGUACGGAACG [A42U C46G], which yeast fitness is on record?
A: Its yeast fitness is 1.12.

Q: With GUUCCGUUGGCGUAAUGGUAACGCGUCUCCCUCCUAAGGAGUAGACUGCGGGUUCGAGUCAAAUACGGAACG [A42U C61A C62A G63A] as the variant, how does the yeast fitness read?
A: The yeast fitness was 0.748.

Q: For GUUCCGUUGGCGUAAUGGUAACGCGUCUCCCUCCUAAGGAGUAGACUGCGGGUUCGUGUCGCGUACGGAACG [A42U A57U C61G], which yeast fitness is on record?
A: Its yeast fitness is no more than 0.5.
